Laboratory results as given in ChEMBL document CHEMBL2417468, “4β-[4'-(1-(Aryl)ureido)benzamide]podophyllotoxins as DNA topoisomerase I and IIα inhibitors and apoptosis inducing agents” (2013).
Activity calls are given as the source filed them. The rule behind the calls is not given here.

Assays:
[1] = system: COLO 205; assay: Cytotoxicity against human COLO205 cells assessed as reduction in cellular ATP level at 2 uM after 24 hrs by bioluminescence assay; format: functional, cell-based
Summary of the method: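 Colo-205 cells exposed 24 h at 2 µM, lysed in ice-cold RIPA, debris spun off at 4 °C; intracellular ATP in supernatant by luciferin-luciferase bioluminescence kit; three independent experiments, mean ± S.D., untreated control.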

[2] = system: COLO 205; assay: Cell cycle arrest in human COLO205 cells assessed as accumulation at G2/M phase at 2 uM after 24 hrs by propidium iodide staining-based FACS flow cytometric analysis (reference value: 29.52%); format: functional
[3] = Growth inhibition of human Gurav cells after 48 hrs by sulforhodamine B assay; format: functional
[4] = system: COLO 205; assay: Cell cycle arrest in human COLO205 cells assessed as accumulation at G0/G1 phase at 2 uM after 24 hrs by propidium iodide staining-based FACS flow cytometric analysis (reference value: 65.23%); format: functional
[5] = system: MDA-MB-231; assay: Cytotoxicity against human MDA-MB-231 cells assessed as cell viability at <0.5 to 1 uM after 24 hrs by MTT assay; format: functional, cell-based
Summary of the method: (§1)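 Colo-205 (RPMI, 10% FCS) and MDA-MB-231 (DMEM, 2 mM glutamax, 10% FCS, penicillin/streptomycin) seeded at 1 104 cells/well, 18 h preincubation; fresh medium with compound at 0.5, 1, 2 and 4 µM for 24 h at 37 °C; MTT 2 h, formazan solubilised, OD 570 nm; DMSO ≤0.25%, DMSO-only wells as untreated control.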

[6] = system: COLO 205; assay: Induction of apoptosis in human COLO205 cells assessed as caspase-3 activation at 2 uM after 24 hrs by Western blotting analysis; format: functional, cell-based
Summary of the method: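 Colo-205 cells grown to 80% confluency, 2 µM final for 24 h; RIPA lysates with protease inhibitors, Bradford-quantified, 50 µg protein per lane on 12% SDS-PAGE, PVDF transfer, probed overnight at 4 °C for active caspase-3, β-actin as loading control, chemiluminescent detection.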

[7] = system: COLO 205; assay: Cell cycle arrest in human COLO205 cells assessed as accumulation at S phase at 2 uM after 24 hrs by propidium iodide staining-based FACS flow cytometric analysis (reference value: 4.21%); format: functional
[8] = system: COLO 205; assay: Cytotoxicity against human COLO205 cells assessed as cell viability at 2 to 4 uM after 24 hrs by MTT assay; format: functional, cell-based; summary of the method: as §1
[9] = system: A2780; assay: Growth inhibition of human A2780 cells after 48 hrs by sulforhodamine B assay; format: functional; conditions: A2780, 48 h
[10] = system: SiHa; assay: Growth inhibition of human SiHa cells after 48 hrs by sulforhodamine B assay; format: functional
[11] = system: MDA-MB-231; assay: Cytotoxicity against human MDA-MB-231 cells assessed as cell viability at 2 to 4 uM after 24 hrs by MTT assay; format: functional, cell-based; summary of the method: as §1
[12] = system: COLO 205; assay: Cytotoxicity against human COLO205 cells assessed as viable cells at 2 uM after 24 hrs by trypan blue exclusion assay; format: functional, cell-based
Summary of the method: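 Colo-205 cells treated 24 h at 1, 2 and 4 µM, trypsinised, mixed with 0.4% trypan blue (10 µl per 100 µl cells), counted on haemocytometer; percentage dead cells calculated; triplicate samples.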

[13] = system: HOP-62; assay: Growth inhibition of human HOP62 cells after 48 hrs by sulforhodamine B assay; format: functional; conditions: HOP-62, 48 h
[14] = system: ZR-75-1; assay: Growth inhibition of human ZR-75-1 cells after 48 hrs by sulforhodamine B assay; format: functional; conditions: ZR-75-1, 48 h
[15] = system: A549; assay: Growth inhibition of human A549 cells after 48 hrs by sulforhodamine B assay; format: functional; conditions: A549, 48 h
[16] = system: MCF7; assay: Growth inhibition of human MCF7 cells after 48 hrs by sulforhodamine B assay; format: functional; conditions: MCF7, 48 h
[17] = biological target: DNA topoisomerase 2-alpha (Homo sapiens) (UniProt P11388); assay: Inhibition of human topoisomerase 2alpha-mediated relaxation of supercoiled pBR322 DNA at 2 uM after 30 mins by agarose gel electrophoresis
Summary of the method: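 Purified human topoisomerase IIα (4 units) with 200 ng supercoiled pBR322 and compound at 2 µM, 30 min at 30 °C in 10 mM Tris-HCl pH 7.9, 50 mM NaCl, 5 mM MgCl2, 1 mM EDTA, 1 mM ATP, 15 µg/mL BSA; EDTA-stopped; 1% agarose gel in TAE, ethidium bromide, UV visualisation.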

[18] = biological target: T1, DNA topoisomerase 1 (Homo sapiens) (UniProt P11387); assay: Inhibition of human topoisomerase 1-mediated relaxation of supercoiled pBR322 DNA at 2 uM after 30 mins by agarose gel electrophoresis
T1 sequence (whole entry): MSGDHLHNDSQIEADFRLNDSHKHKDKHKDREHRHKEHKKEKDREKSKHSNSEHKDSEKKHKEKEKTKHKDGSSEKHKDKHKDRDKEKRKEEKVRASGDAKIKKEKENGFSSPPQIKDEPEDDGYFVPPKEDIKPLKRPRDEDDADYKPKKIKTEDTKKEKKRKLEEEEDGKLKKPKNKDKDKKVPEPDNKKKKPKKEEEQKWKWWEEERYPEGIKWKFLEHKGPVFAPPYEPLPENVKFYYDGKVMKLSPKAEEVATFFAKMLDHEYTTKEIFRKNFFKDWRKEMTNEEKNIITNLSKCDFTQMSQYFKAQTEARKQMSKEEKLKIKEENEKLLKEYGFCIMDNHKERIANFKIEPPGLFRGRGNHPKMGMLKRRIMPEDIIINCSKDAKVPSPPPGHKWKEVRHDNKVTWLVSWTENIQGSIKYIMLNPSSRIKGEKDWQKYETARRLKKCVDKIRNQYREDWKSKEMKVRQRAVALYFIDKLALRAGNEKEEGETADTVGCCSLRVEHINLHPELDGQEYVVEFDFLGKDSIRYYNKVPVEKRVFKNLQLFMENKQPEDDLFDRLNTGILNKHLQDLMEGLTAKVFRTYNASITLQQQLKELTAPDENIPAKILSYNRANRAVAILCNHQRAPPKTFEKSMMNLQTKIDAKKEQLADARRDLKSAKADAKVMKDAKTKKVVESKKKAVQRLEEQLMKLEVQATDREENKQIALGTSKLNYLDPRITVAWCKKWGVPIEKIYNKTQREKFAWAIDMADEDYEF
Summary of the method: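 500 ng supercoiled pBR322 with 0.4 units recombinant human topoisomerase I, compound at 2 µM, 30 min at 37 °C in 10 mM Tris-HCl pH 7.9, 150 mM NaCl, 0.1% BSA, 1 mM spermidine, 5% glycerol; stopped with sarcosyl/dye; relaxation read on 1% agarose gel; camptothecin as reference.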

[19] = system: COLO 205; assay: Growth inhibition of human COLO205 cells after 48 hrs by sulforhodamine B assay; format: functional; conditions: COLO 205, 48 h
[20] = system: COLO 205; assay: Cytotoxicity against human COLO205 cells assessed as cell viability at <0.5 to 1 uM after 24 hrs by MTT assay; format: functional, cell-based; summary of the method: as §1
[21] = system: KB; assay: Growth inhibition of human KB cells after 48 hrs by sulforhodamine B assay; format: functional
[22] = system: COLO 205; assay: Induction of apoptosis in human COLO205 cells assessed as caspase-3 activation at 2 uM after 24 hrs by ELISA; format: functional, cell-based
Summary of the method: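 Colo-205 cells exposed 24 h at 2 µM; lysates in 2X reaction buffer with DTT plus caspase substrate, 1 h at 37 °C; fluorescence read at ex 400/em 505 nm; three independent experiments, mean ± S.D., versus untreated control.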

[23] = system: COLO 205; assay: Induction of apoptosis in human COLO205 cells assessed as DNA fragmentation at 2 to 4 uM after 24 hrs by Hoechst staining-based confocal microscopic analysis; format: functional, cell-based
Summary of the method: (§2)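 Colo-205 cells on coverslips treated 24 h at 2 and 4 µM, 4% paraformaldehyde fixed 15 min, RNase-treated 30 min at 37 °C, Hoechst-stained; nuclear morphology (fragmentation, blebbing) by confocal microscopy versus untreated cells.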

[24] = Growth inhibition of human DWD cells after 48 hrs by sulforhodamine B assay; format: functional
[25] = system: COLO 205; assay: Induction of apoptosis in human COLO205 cells assessed as blebbing at 2 to 4 uM after 24 hrs by Hoechst staining-based confocal microscopic analysis; format: functional, cell-based; summary of the method: as §2

Sequence of DNA topoisomerase 2-alpha (Homo sapiens) (P11388 whole entry): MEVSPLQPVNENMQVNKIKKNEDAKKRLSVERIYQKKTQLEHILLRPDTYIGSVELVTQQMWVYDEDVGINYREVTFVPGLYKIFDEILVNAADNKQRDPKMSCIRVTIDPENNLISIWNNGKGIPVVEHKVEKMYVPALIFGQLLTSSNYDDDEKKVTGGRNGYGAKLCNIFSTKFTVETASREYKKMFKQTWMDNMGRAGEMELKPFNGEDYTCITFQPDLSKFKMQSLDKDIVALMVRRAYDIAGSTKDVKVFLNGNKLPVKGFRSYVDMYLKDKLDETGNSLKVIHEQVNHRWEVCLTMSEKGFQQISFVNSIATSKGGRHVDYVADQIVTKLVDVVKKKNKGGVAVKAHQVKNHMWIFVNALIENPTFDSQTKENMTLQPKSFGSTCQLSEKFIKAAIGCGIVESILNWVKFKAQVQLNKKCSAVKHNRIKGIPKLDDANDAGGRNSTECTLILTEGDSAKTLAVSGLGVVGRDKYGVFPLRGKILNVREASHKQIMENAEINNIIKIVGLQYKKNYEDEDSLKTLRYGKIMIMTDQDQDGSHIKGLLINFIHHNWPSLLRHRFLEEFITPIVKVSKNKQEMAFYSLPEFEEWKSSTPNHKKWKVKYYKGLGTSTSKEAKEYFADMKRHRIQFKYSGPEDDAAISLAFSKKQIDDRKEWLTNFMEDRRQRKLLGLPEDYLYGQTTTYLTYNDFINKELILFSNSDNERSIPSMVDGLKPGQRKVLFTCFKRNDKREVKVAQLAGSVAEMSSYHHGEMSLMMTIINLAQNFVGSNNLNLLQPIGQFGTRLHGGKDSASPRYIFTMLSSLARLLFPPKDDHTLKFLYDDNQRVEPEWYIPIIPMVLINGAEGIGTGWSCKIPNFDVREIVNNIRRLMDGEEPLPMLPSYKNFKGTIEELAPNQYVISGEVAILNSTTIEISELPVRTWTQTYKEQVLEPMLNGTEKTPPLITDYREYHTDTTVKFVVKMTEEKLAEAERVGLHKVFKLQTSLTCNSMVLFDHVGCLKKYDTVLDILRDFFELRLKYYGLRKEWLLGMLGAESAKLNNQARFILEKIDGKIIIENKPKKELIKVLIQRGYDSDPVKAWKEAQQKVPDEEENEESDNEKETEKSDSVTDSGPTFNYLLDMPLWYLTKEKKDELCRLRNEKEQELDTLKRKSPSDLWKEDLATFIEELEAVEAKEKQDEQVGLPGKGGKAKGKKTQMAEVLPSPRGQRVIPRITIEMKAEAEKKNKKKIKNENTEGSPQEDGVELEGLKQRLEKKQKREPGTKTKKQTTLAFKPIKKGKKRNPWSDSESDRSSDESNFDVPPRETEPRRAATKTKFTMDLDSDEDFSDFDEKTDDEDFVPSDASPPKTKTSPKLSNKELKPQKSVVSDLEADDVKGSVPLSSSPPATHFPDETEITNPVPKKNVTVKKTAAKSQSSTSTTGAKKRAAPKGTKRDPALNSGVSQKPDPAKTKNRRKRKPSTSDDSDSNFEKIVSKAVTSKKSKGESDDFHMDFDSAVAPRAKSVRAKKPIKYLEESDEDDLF

Compound	Activity [1]	Activity [2]	GI50 [3]	Activity [4]	Activity [5]	Activity [6]	Percent of cells in S phase [7]	Activity [8]	GI50 [10]	Activity [11]	Activity [12]	GI50 [13]	GI50 [14]	GI50 [15]	GI50 [19]	Activity [20]	GI50 [21]	Activity [22]	Activity [23]	GI50 [24]	also measured
COc1cc([C@@H]2c3cc4c(cc3[C@@H](NC(=O)c3ccc(NC(=O)Nc5ccc(Cl)cc5)cc3)[C@H]3COC(=O)[C@H]23)OCO4)cc(OC)c1OC	Active	17.06%	1970 nM	78.12%	inactive	Active	4.83%	Active	inactive	Active	Active	170 nM	130 nM	2140 nM	10 nM	inactive	inactive	Active	Active	100 nM	GI50 [9]: 2200 nM; GI50 [16]: 110 nM; Inhibition of relaxation (qualitative call) [17]: Active; inhibition [18]: Active; Activity [25]: Active
COc1cc([C@@H]2c3cc4c(cc3[C@@H](O[C@@H]3O[C@@H]5CO[C@@H](C)O[C@H]5[C@H](O)[C@H]3O)[C@H]3COC(=O)[C@H]23)OCO4)cc(OC)c1O [ETOPOSIDE]	Active	49.63%	510 nM	42.68%	inactive	Active	7.36%	Active	3110 nM	Active	Active	800 nM	200 nM	3080 nM	130 nM	inactive	310 nM	Active	Active	620 nM	Activity [25]: Active
